# Compound activity from PubChem.
# N-glyco inh = N-linked glycosylation inhibition; D54 ERlucT glycosylation luciferase reporter, 24 h; percent of 100 nM tunicamycin response; reporter increase, % at 12.5 µM; hit rate 0.23% among 360,000;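 active = mean luciferase reporter signal, scaled so untreated is 0 and the glycosylation-blocking control 100, at or above a set limit in every replicate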;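 note: luciferase carries N-glycosylation sites so blocking glycosylation raises the light; 0% = median of neutral control wells and 100% = median of 100 nM tunicamycin wells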
# PfHsp90 yeast 2 = inhibits growth of yeast expressing Plasmodium falciparum Hsp90. hit rate 0.32% among 310,000. AID 504621. S. cerevisiae expressing PfHsp90, BacTiter-Glo ATP, 48 h; yeast lacking PDR1 and PDR3 efflux regulators. inhibition, % at 9.4 µM;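 active = every replicate shows inhibition above about 80%, whatever the replicate mean, limit read from the data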;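 note: 0% = DMSO neutral controls and 100% = 20 µM radicicol positive controls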
# CaV13 FRET inh = Primary screen for inhibitors of IQ motif and Ca2+-dependent inactivation inhibitor domain binding in CACNA1D, Förster resonance energy transfer in living cells, …; HEK cells, CFP/YFP FRET ICDI-IQ, plate reader, 10 min; percent FRET-ratio fall versus neutral wells; inhibition, % at 12.3 µM; hit rate 0.098% among 340,000; AID 743397;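 active = mean replicate inhibition of at least 30% and at least 1% of replicates passing that level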;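 note: 0% = median of the neutral control wells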
# HSF-1 act = increases HSF-1 driven luciferase reporter signal. NIH3T3-HGL HSF-1 luciferase reporter, MG132, 8 h; 100% = twice DMSO control signal. activation, % at 9 µM. hit rate 1.7% among 300,000. AID 504408;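 active = mean replicate activation of at least 50% with a set share of replicates each reaching 50%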;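 note: 0% = median of the neutral control wells and 100% = twice that signal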
# T cruzi repl = T. cruzi replication inhibition. hit rate 1.4% among 300,000. inhibition, % (test concentration not listed). T. cruzi beta-gal in NIH3T3, luminescence, 90 h. AID 1885;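 active = mean inhibition across valid replicates above about 55%, limit read from the data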;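 note: signal also drops with host cell toxicity which is not excluded here; 0% = plate median of DMSO wells and 100% = zero luminescence signal; higher percent means less beta-gal luminescence so fewer parasites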
#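 Read-out: Parasite load inhibition, % | Test system: Mouse NIH/3T3 fibroblasts infected with β-gal-expressing T. cruzi Tulahuen C4 | Amount: 5,000 cells/well | Medium: DMEM, 2% fetal bovine serum | Signal: GalScreen β-gal luminescence, detergent lysis, 60 min | Timing: 3 h attach, ≥90 h co-culture | Also added: Tulahuen C4 trypomastigotes, 5000/well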
# PvdQ acylase = blocks Pseudomonas aeruginosa PvdQ acylase activity. purified PvdQ acylase, fluorescence plate reader. inhibition, % at 10 µM. hit rate 0.063% among 340,000; in the data active = inhibition above about 30%, passing the limit was not always enough;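 note: 0% = vehicle neutral wells and 100% = reference inhibitor wells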
# An asterisk follows results filed as active; . = no result shown. Shown are actives, neighbours in structure and some others; about 3% of the full set was active somewhere.
SMILES,N-glyco inh,PfHsp90 yeast 2,CaV13 FRET inh,HSF-1 act,T cruzi repl,PvdQ acylase
CCc1nc2ccc(C(=O)NCCOc3ccc(OC)cc3)cn2c1N(C)C(=O)Cc1ccccc1,3,.,-5,.,.,.
COC(=O)[C@]12C[C@H](CC(=O)NCC34CC5CC(CC(C5)C3)C4)C(=O)N(CCC3=CCCCC3)C1=C[C@H](COCc1ccccc1)O[C@@H]2C,.,.,-6,.,.,.
CC(=O)c1ccc(-n2cc(-c3ccc(C(C)(C)C)cc3)[n+]3c2SCCC3)cc1,6,12,-5,-4,68*,-1
Cc1ccccc1N1CCN(Cc2c[nH]c3ccccc23)CC1,-5,16,-8,-11,60*,-15
CC1=Nc2ccccc2N=C(NC(=O)CN2CCN(c3ccccc3)CC2)C1c1ccccc1 (stereo not given),-2,10,-15,3,63*,-11
Cc1occc1C(=O)N/N=C/C(Br)=C/c1ccccc1,-6,17,10,314*,-16,-13
CC1C(=O)CC(c2ccc([N+](=O)[O-])cc2)NC1c1ccc([N+](=O)[O-])cc1 (stereo not given),-5,.,-4,9,46,-6
Cc1ccc(C)c(C(O)c2ncc(-c3ccccc3Cl)[nH]2)c1 (stereo not given),1,.,-7,.,.,.
O=C(Nc1ccc(Cl)cc1)c1ccc2c(c1)OCO2,-11,-4,-5,60*,-12,-8
S=C(NCCC(c1ccccc1)c1ccccc1)Nc1ccc(Cl)cc1,-1,18,.,54*,31,2
Cc1cc(N2CCN(c3ccc([N+](=O)[O-])c4cccnc34)CC2)c2ccccc2n1,105*,1,.,7,29,-9
Nc1ccn([C@@H]2O[C@H](C(=O)N3CCN(C(=O)N4CCCCC4)CC3)[C@@H](O)[C@H]2O)c(=O)n1,.,.,-6,.,.,.
COc1ccc(C2=NOC(Cn3nc(C(=O)O)cc3-c3ccccc3)C2)cc1 (stereo not given),2,-13,-10,-6,5,-13
COC(=O)C1=C(C)N(Cc2ccccc2C(F)(F)F)C(=NCc2ccccc2C(F)(F)F)NC1c1cccc(F)c1 (stereo not given),.,.,-11,.,.,.
C[C@@H]1ON(C)[C@H]2C[C@H]3c4cc(Nc5ccccc5)ccc4CCN3C[C@@H]12,.,.,-5,.,.,.
O=C(Cc1ccccc1F)Nc1ccc(SC(F)F)cc1,-4,2,-5,59*,-7,-15
C=CCN=C1NC(c2ccc(Cl)cc2)C(C(=O)OC)=C(C)N1C (stereo not given),.,.,-4,.,.,.
O=c1c2ccccc2nnn1CSc1ccccc1F,-14,-5,-4,82*,3,-12
C=CCn1c(-c2csc(-c3ccccc3)n2)n[nH]c1=S,1,2,-6,7,0,9
COc1ccc(C(C[N+](=O)[O-])c2c(C)[nH]n(-c3ccccc3)c2=O)cc1 (stereo not given),5,117*,-5,12,-1,-10
CC(C)C[C@H]1COc2ccc(Cl)cc2S(=O)(=O)N1,.,.,-7,.,.,.
N#C/C(=C/c1ccc(N2CCCCC2)cc1)c1cccc(F)c1,-2,-3,-2,-17,15,-6
CCc1cc2c(SCC#N)ncnc2s1,-1,22,-6,80*,10,-3
COc1ccc(N(C)S(=O)(=O)c2cccc(C(=O)NC3CCCC3)c2)cc1,-4,.,-6,-19,-11,-4
O=C1N=C(N2CCOCC2)S/C1=C/c1ccc(-c2ccccc2Cl)o1,-1,-16,-4,9,21,4
CC1CCCN(C(=O)Cc2cn(Cc3cccc(Cl)c3)c3ccccc23)C1 (stereo not given),-6,-29,-5,30,55*,1
CCOC(=O)N1CCC(NC(=O)CCCN2C(=O)CSc3ncccc32)CC1,-2,14,.,7,-19,-6
CNC(=O)NCC12CC3CC(CC(C3)C1)C2,0,6,.,-22,4,-11
